# Assay outcomes (PubChem BioAssay)
# E-selectin induc = E-selectin induction on HUVECs; actives 0.37% (n = 260,000); activation, % at 7.58 µM; P16581; HUVEC E-selectin immunofluorescence imaging; normalized: neutral wells 0, TNF-alpha wells 100; AID 686992;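 active = mean E-selectin-positive cell signal at least 10% of the positive control, reached in at least 60% of replicates, without over 20% cell loss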
#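 Read-out: % PE-positive cells | Test system: HUVEC | Doses: One compound dose added by pin transfer | Buffer or medium: EGM-2 over gelatin coat | Signal: Immunofluorescence imaging | Benchmarks: TNF-alpha, DMSO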
# XiGFP reactiv = activators of X-chromosome reactivation in mouse fibroblasts; XiGFP mouse fibroblasts, % GFP-positive cells imaging, 3 d; cells co-treated with 5-aza-dC sensitizer; scaled so ellipticine positive control = 100%; activation, % at 7.58 µM; actives 0.055% (n = 360,000);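 active = mean normalized replicate activation at least 10% and every replicate at or above 10%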;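 note: 0% = median of on-plate neutral control wells and 100% = ellipticine 6 µM median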
#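 System: 68-5-11 XiGFP fibroblast line; Timing: 3 days compound exposure; Compound dosing: one concentration, pinned; Benchmarks: positive control ellipticine, 6 µM final; Buffer or medium: DMEM containing 5-aza-dC.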
# PglD inh = blocks C. jejuni PglD acetyltransferase activity | purified PglD enzyme, DTNB colorimetric CoA detection | inhibition, % at 12.5 µM | actives 0.098% (n = 360,000); in the data active = inhibition above about 16%, passing the limit was not always enough
# RAD52 inh = inhibitors of human RAD52 DNA annealing; P43351; inhibition, % at 18.7 µM; recombinant RAD52 DNA annealing, FRET fluorescence; actives 0.46% (n = 360,000);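 active = every replicate showing at least 50% inhibition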
# RAD54 branch = blocks human RAD54 Holliday junction branch migration | Q92698 | FAM/BHQ fluorescence | inhibition, % at 10.4 µM | actives 0.14% (n = 360,000);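 active = mean normalized replicate activity at least 40 and at least half of replicates scoring 40 or more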;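 note: 0% = median of neutral control wells and 100% = median of positive control wells; inhibitors cause a drop in the FAM fluorescence signal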
# Target sequence (Q92698 whole entry, looked up): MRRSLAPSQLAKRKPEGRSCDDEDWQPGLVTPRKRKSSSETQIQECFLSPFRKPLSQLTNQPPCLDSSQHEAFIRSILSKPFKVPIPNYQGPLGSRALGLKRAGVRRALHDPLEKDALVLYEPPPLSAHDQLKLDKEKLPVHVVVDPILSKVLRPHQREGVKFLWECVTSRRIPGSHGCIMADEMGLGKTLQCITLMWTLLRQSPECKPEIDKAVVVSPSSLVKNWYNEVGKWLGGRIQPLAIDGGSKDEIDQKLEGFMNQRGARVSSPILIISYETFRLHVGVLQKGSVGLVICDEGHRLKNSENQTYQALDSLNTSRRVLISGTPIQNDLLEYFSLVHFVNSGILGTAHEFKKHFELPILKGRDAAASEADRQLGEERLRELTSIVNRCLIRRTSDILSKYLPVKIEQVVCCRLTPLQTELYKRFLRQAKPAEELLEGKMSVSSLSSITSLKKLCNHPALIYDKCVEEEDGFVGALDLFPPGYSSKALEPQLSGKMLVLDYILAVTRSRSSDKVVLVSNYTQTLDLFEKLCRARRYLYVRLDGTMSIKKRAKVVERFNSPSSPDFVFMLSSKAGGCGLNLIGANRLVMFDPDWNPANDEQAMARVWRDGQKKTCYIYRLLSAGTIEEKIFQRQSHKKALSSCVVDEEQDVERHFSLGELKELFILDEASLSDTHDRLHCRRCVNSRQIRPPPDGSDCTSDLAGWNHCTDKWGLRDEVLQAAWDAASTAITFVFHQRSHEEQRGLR
# Ecoli rRNA inh = inhibitors of bacterial rRNA selective over humanized ribosomes | E. coli WT GFP vs humanized-ribosome RFP mutants, fluorescence, 24 h; active compounds read low; DMSO median 0, no signal -100 | GFP signal change (wild-type ribosome), % (test concentration not listed) | actives 1.6% (n = 350,000) | AID 720706;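 active = significant combined selectivity score with lowered wild-type GFP, culture density cut under 30%, mutant RFP and density less affected; inactive = any of these conditions unmet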
# The depositor's hits bear a star; / = not tested or not shown; ! = a repeat was not active. Rows were chosen to be rich in hits. Some 2% of all compounds tested hit in one or more screens of this group.
SMILES,E-selectin induc,XiGFP reactiv,PglD inh,RAD52 inh,RAD54 branch,Ecoli rRNA inh
O=C(C[C@H]1C[C@@H]2c3cc(NC(=O)Nc4ccc(C(F)(F)F)cc4)ccc3O[C@@H]2[C@@H](CO)O1)NCCc1ccccc1,-1,0,2,-10,-14,-45
Cc1cccc(NC(=O)/C(C#N)=C/c2ccccc2Cl)n1,/,0,9,-27,3,-22*
Cc1cccc(S(=O)(=O)N2C[C@@H]3N[C@H](C2)C3c2ccc(-c3ccncc3)cc2)c1 (stereo partly specified),1,0,/,12,/,1
CCOc1c2ccc(C(=O)NCCc3ccc(C)cc3)cc2nn1CC,0,0,2,-13,2,-24*
COc1ccccc1-c1ccc(C2[C@@H]3CN(S(=O)(=O)c4ccc(F)cc4)C[C@H]2N3)cc1 (stereo partly specified),0,0,/,61*!,/,-58
Oc1[nH]c2ccc(Br)cc2c1N=NC(=S)NCC1CCCO1 (stereo unspecified),0,1,-6,-36,-3,-32*
O=C(N/N=C/c1ccc(O)cc1)Nc1cccc2nsnc12,18,0,/,-12,/,-31*
C[C@H]1CCCCO[C@H](CN(C)C(=O)c2ccccc2)[C@@H](C)CN([C@@H](C)CO)C(=O)c2cc(NS(=O)(=O)c3ccc(Cl)cc3)ccc2O1,1,0,-4,22,0,0
Cc1ccc(C(=O)O)cc1N1C(=O)c2cccc3c([N+](=O)[O-])ccc(c23)C1=O,0,3,3,-130,-20,93
Cc1ccc(S(=O)(=O)N(C)C)cc1NS(=O)(=O)c1ccc(Cl)s1,/,0,1,-14,4,-45*
COc1ccc(NC(=O)N(C)C[C@@H]2Oc3ccc(NC(=O)Nc4ccc(F)cc4)cc3CC(=O)N([C@H](C)CO)C[C@H]2C)cc1,0,1,5,11,3,-3
O=C(Nc1ccc2c(c1)OCCO2)C(=S)NCc1ccccc1,3,0,/,-24,/,-32*
Cc1ccc(-c2csc(NCCn3c(-c4ccncc4)nc4cc(C(F)(F)F)ccc43)n2)cc1,0,0,2,-18,1,10
Cn1c(=O)n(C)c2cc([N+](=O)[O-])c(N3CCN(C(=O)C(C)(C)C)CC3)cc21,2,0,/,0,/,-23*
O=C(NN=C1c2ccccc2-c2ccccc21)c1ccccc1Br,/,/,9,-9,9,28
COc1ccccc1C(=O)N/C(=C\c1ccc(Br)cc1)C(=O)N1CCCC1,/,0,8,-1,-6,-40*
COc1ccc(S(=O)(=O)N(C)C[C@@H]2Oc3c(NC(=O)Nc4c(C)noc4C)cccc3C(=O)N([C@@H](C)CO)C[C@H]2C)cc1,3,-1,/,/,/,-2
CCOC(=O)c1c(NC(C)=O)sc(/C(C)=N/Nc2ccc(C(=O)O)cc2)c1C,1,0,-14,-1,3,-17*
Cc1cc(OCCCCOc2ccc(S(N)(=O)=O)c(C)c2)ccc1S(N)(=O)=O,0,0,-1,-16,-2,-19*
C[C@H]1CN([C@@H](C)CO)C(=O)Cc2cc(NS(=O)(=O)c3ccc(Cl)cc3)ccc2O[C@@H]1CN(C)S(=O)(=O)c1ccc(F)cc1,0,-1,2,-5,2,-3
CCCn1c(SCc2nc3ccccc3s2)n[nH]c1=O,12,0,/,-35,/,8
Cc1ccccc1-c1ccc([C@H]2[C@@H](CO)N3C(=O)CN(C(=O)Nc4ccc(F)cc4)C[C@H]23)cc1,0,0,/,-21,/,-51
C[C@@H]1CN([C@@H](C)CO)C(=O)c2cc(C#Cc3ccc(F)cc3)cnc2O[C@H]1CN(C)C(=O)Nc1ccc(F)cc1,0,0,-1,-12,-4,-1
CCOC(=O)C1=C2c3ccc4ccccc4c3CC(C)(C)N2C(=O)C1=O,-3,0,-2,-9,-31,-29*
C[C@H]1CCCCO[C@@H](CN(C)CC2CC2)[C@@H](C)CN([C@@H](C)CO)C(=O)c2cc(NC(=O)c3ccccc3)ccc2O1,0,0,-1,37,12,0
SMILES,E-selectin induc,XiGFP reactiv,PglD inh,RAD52 inh,RAD54 branch,Ecoli rRNA inh
COc1cc(/C=C2\SC(N3CCCCC3)=NC2=O)cc(OC)c1OC,/,0,/,-2,/,-28*
CCC1COC(c2cccn2Cc2ccc(Cl)cc2)=N1 (stereo unspecified),/,0,9,-8,-6,-22*
Cc1ccc2c(c1)Sc1c(ccc3ccccc13)N2,/,0,1,-14,0,-27*
O=C(C[C@@H]1C=C[C@@H](NC(=O)C2CCC2)[C@@H](CO)O1)NCc1ccccc1Cl,0,0,1,4,-8,6
COc1ccc(NC(=O)N(C)C[C@@H]2Oc3ccc(NC(=O)c4ccncc4)cc3CC(=O)N([C@@H](C)CO)C[C@H]2C)cc1,72*,0,-5,-7,4,5
C=CCn1c(COc2cccc(C)c2)nnc1SCn1nnc2ccccc2c1=O,/,0,3,-10,3,-43*
COc1ccc(-c2ccc3c(c2)[C@@H]2[C@@H](CCN2C(=O)C2CCCCC2)[C@H](CO)N3C)cc1,0,0,-1,12,-1,-7
Cc1cc(C)cc(N(C(=O)c2snc(C(N)=O)c2N)C(C(=O)NCC2CCCO2)c2ccc(C)o2)c1 (stereo unspecified),/,0,3,-21,26,0
C[C@@H]1CCCCO[C@@H](CN(C)CC2CC2)[C@H](C)CN([C@H](C)CO)C(=O)c2cc(NC(=O)CCCN(C)C)ccc2O1,0,0,/,7,/,6
Fc1ccc(CNC(=S)Nc2cccc(C(F)(F)F)c2)cc1,/,0,/,/,/,/
C=CCN(C(=O)c1csnn1)C(C(=O)NC1CCCCC1)c1ccccc1 (stereo unspecified),31*,0,-2,-16,2,-1
